Experimental data from different studies.
Target: Cyclin-dependent kinase 13 (CDK13, Homo sapiens, UniProt Q14004)

| SMILES | test | setting | remaining binding |
| --- | --- | --- | --- |
| N[C@H]1CCN(c2nccc(-c3cnn4ncccc34)n2)C1 | binding | 1 µM | 64% |
| CCCCN(CCCC)C(=O)CN1C[C@H](c2cc(OC)c3c(c2)OCO3)[C@@H](C(=O)O)[C@@H]1CC(C)(C)CCC | cell-free assay, competition with immobilised ligand | 1 µM | 52.5% |
| O=C(Nc1c[nH]nc1C(=O)NC1CCNCC1)c1cc(F)cc(F)c1 | binding, competition with immobilised ligand | 1 µM | 100% |
| O=C(Nc1cccnn1)N1CC(C/C=C/c2cncc(Oc3ccc(C(F)(F)F)cn3)n2)C1 | cell-free assay, competition with immobilised ligand | 1 µM | 98% |
| CN(CCCC(F)(F)F)c1nccc(-c2cnn3ncccc23)n1 | binding | 1 µM | 100% |
| Cc1cnc(Nc2ccc(C(=O)N3CCC(N4CCCC4)CC3)cc2)nc1-c1cc2ccccc2s1 | binding, competition with immobilised ligand | 1 µM | 50% |
| Nc1ncc2c(n1)-c1c([nH]c3ccc(C#CC4CC4)cc13)CCCC2 | binding, competition with immobilised ligand | 1 µM | 84% |
| COCCOc1nc(-c2ccc(Cl)nc2)nc2c1CN(C(=O)c1ncn3ccccc13)CC2 | cell-free assay, competition with immobilised ligand | 0.1 µM | 100% |
| CN(C)c1ncc(F)c(-c2cnn3ncccc23)n1 | binding | 1 µM | 96% |
| O=C(NCCCN1CCOCC1)c1ccc(Nc2ncc(Cl)c(-c3ccc(Cl)s3)n2)cc1 | binding, competition with immobilised ligand | 1 µM | 34% |
| CC(=O)C1=C(C)N(c2cccc(C(F)(F)F)c2)C(=O)N[C@@H]1c1ccc(C#N)nc1 | cell-free assay, competition with immobilised ligand | 1 µM | 100% |
| c1cncc(-c2cccc(Nc3nccc(NC4CCCCC4)n3)c2)c1 | binding, competition with immobilised ligand | 10 µM | 100% |
| CN(C)c1nccc(-c2cnn3ncccc23)n1 | binding | 1 µM | 84% |
| O=C(NCCCN1CCOCC1)c1ccc(Nc2nccc(-c3cc4ccccc4s3)n2)cc1 | binding, competition with immobilised ligand | 1 µM | 68% |
| COc1cnc(Nc2cccc(S(N)(=O)=O)c2)nc1N1CCN(c2ccccc2)C(=O)C1 | binding, competition with immobilised ligand | 1 µM | 94% |
| C[C@@H]1CCN(c2nccc(-c3cnn4ncccc34)n2)C1 | binding | 1 µM | 72% |
| Cc1c[nH]c2nccc(Oc3c(F)cc(Nc4cc(Cl)nc(N)n4)cc3F)c12 | cell-free assay, competition with immobilised ligand | 0.1 µM | 73% |
| CNC(=O)[C@@H]1CC[C@@H](n2c(-c3ccc4cnccc4c3)nc3ccc(C(=O)NCc4cccc(C(N)=O)c4)cc32)C1 | binding, competition with immobilised ligand | 1 µM | 100% |
| CN(c1nccc(-c2cnn3ncccc23)n1)C1CC1 | binding | 1 µM | 100% |
